The subject of data set [1] is Human T-lymphotropic virus 2. Briefly: Binding affinity to HTLV-2 FSS RNA up to 3 uM by surface plasmon resonance analysis. Background: SPR reads the build-up and loss of mass on a sensor chip optically.
Data set [2] is described as follows: Binding affinity to HIV-1 FSS RNA. Further details: species or system Human immunodeficiency virus 1.
Data set [3] can be described thus: Binding affinity to HIV-1 FSS RNA in HBS buffer at pH 7.4 by surface plasmon resonance analysis. Further details: species or system Human immunodeficiency virus 1. The note with it: read-out: Kd. The procedure, abridged: (§1)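 RNA captured on SPR chips at low (~300 RU) and high (~1200 RU) density, each measured once. Compound flowed in HBS (0.01 M HEPES, 0.150 M NaCl, pH 7.4) at 60 μL/min over at least five concentrations, each injected at least twice. A 20 s 0.5 or 1 M NaCl pulse regenerated the chip where needed. Reference-subtracted, blank-corrected sensorgrams (association plus dissociation) were globally fit to 1:1 Langmuir; error is standard error of the fit.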

Data set [4] in a line: Binding affinity to HIV-1 FSS RNA in HBS buffer at pH 7.4 assessed as dissociation rate by surface plasmon resonance analysis. The arrangement: species or system Human immunodeficiency virus 1. The procedure, abridged:
as §1

Data set [5] has as its system Human immunodeficiency virus 1. Nature of the data set: Binding affinity to HIV-1 FSS RNA in HBS buffer at pH 7.4 assessed as association rate by surface plasmon resonance analysis. Summed up: as §1
Data set [6] concerns HEK293FT. Briefly: Binding affinity to HIV-1 FSS RNA transfected in HEK293FT cells after 36 hrs by Renilla/firefly luciferase reporter gene assay. The note with it: Human immunodeficiency virus 1. Type of data set: cell-based. The procedure, abridged:
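HEK293FT cells (1.5 × 10^4/well) transiently transfected with pDualHIV(−1) or in-frame pDualHIV(0) Rluc–FSS–Fluc plasmid (0.2 μg). Compound (0–50 μM) added 5 h later, in triplicate, for 36 h at 37 °C. Fluc/Rluc ratio from lysate, expressed relative to untreated transfected cells (100%). Error is SEM.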

Data set [7] in a line: Cellular uptake in cytoplasm of HEK293FT cells at 50 uM measured for 12 hrs by fluorescence microscopy. Type of data set: ADME, cell-based. The note with it: human.
Data set [8] is described as follows: Cytotoxicity against HEK293FT cells assessed as cell viability at >10 uM after 24 hrs by WST-1 assay. Type of data set: cell-based. To be noted: human. Summed up: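 HEK293FT cells at 80% confluence in DMEM/10% FBS exposed to compound (up to 0.5 mM) or a water control, in triplicate, for 24 h at 37 °C. WST-1 reagent then added for 2 h. Absorbance at 450 minus 690 nm, blank-corrected, plotted against concentration. Error is SD of three measurements.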

The nature of data set [9]: Cellular uptake in nucleus of HEK293FT cells at 50 uM measured for 12 hrs by fluorescence microscopy. Type of data set: ADME, cell-based. To be noted: human.
The test system of data set [10] is HEK293FT. Nature of the data set: Binding affinity to HTLV-2 FSS RNA transfected in HEK293FT cells at 1 to 50 uM after 36 hrs by Renilla/firefly luciferase reporter gene assay. Type of data set: cell-based. To be noted: Human T-lymphotropic virus 2. The procedure, abridged: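 HEK293FT cells transiently transfected with pDualHTLV-2(−1) (Fluc made only via −1 frameshift at the HTLV-2 site) and treated 5 h later with compound (0–50 μM) in triplicate for 36 h at 37 °C. Fluc/Rluc ratio from lysate, relative to untreated transfected cells. Error is SEM.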
For orientation: A reporter such as luciferase makes a cellular process visible.

The values that follow come from ChEMBL document CHEMBL3120090, “High-affinity recognition of HIV-1 frameshift-stimulating RNA alters frameshifting in vitro and interferes with HIV-1 infectivity” (J Med Chem, 2014).

What is called Kd is the equilibrium constant for the complex coming apart.

Active and inactive are the calls of the source. The calls are words filed in the database; no cut-off is given here.

With `NCCCNC(=O)[C@H](Cc1ccccc1)NC(=O)[C@@H]1CCCN1C(=O)[C@@H](N)C/C=C\C[C@H](N)C(=O)N1CCC[C@H]1C(=O)N[C@@H](Cc1ccccc1)C(=O)NCCCN`, the result in [1] was inactive.
`CN(C)CCCNC(=N)c1ccc(C(=N)NCCCN(C)C)cc1`: in data set [2], the affinity, expressed as Kd, was 360 µM.
With `CCc1nc2ccccc2cc1C(=O)N[C@@H](C/C=C/C[C@H](NC(=O)c1cc2ccccc2nc1CC)C(=O)N1CCC[C@H]1C(=O)N[C@@H](Cc1ccccc1)C(=O)NCCCN)C(=O)N1CCC[C@H]1C(=O)N[C@@H](Cc1ccccc1)C(=O)NCCCN`, the Kd in data set [3] stood at 4.66 µM. For the same compound, the “Dissociation rate constant (koff)” value in [4] turned out to be 7.5 ×10⁻³ /s. Besides, the Ka in data set [5] came out at 1.62 ×10³ /M/s.
With `CCc1nc2cc3ccccc3cc2cc1C(=O)N[C@@H](C/C=C\C[C@H](N)C(=O)N1CCC[C@H]1C(=O)N[C@@H](Cc1ccccc1)C(=O)NCCCN)C(=O)N1CCC[C@H]1C(=O)N[C@@H](Cc1ccccc1)C(=O)NCCCN`, in data set [1], the result was inactive. Further, the equilibrium dissociation constant (Kd) in [3] amounted to 2.76 µM. For the same compound, the “Dissociation rate constant (koff)” value in data set [4] is 1.21 ×10⁻² /s. The Ka in data set [5] stood at 4.58 ×10³ /M/s.
For the compound `CCc1nc2cc3ccccc3cc2cc1C(=O)N[C@@H](CSSC[C@H](NC(=O)c1cc2cc3ccccc3cc2nc1CC)C(=O)N1CCC[C@H]1C(=O)N[C@@H](Cc1ccccc1)C(=O)NCCCN)C(=O)N1CCC[C@H]1C(=O)N[C@@H](Cc1ccccc1)C(=O)NCCCN`, the figures for the Activity in data set [6] and in data set [8] were 25% and “Toxic”, respectively. Moreover, the Kd in data set [3] stood at 0.741 µM. Also, the Drug uptake entry in data set [7] and in data set [9] was “Active” throughout. The “Dissociation rate constant (koff)” value in [4] amounted to 7.92 ×10⁻³ /s. For the same compound, the result in data set [10] was inactive. Moreover, in [5], the Ka was determined as 1.07 ×10⁴ /M/s.
